# According to PubChem BioAssay:
# Activity calls are given as the source filed them.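 The calls were made as follows, unless noted: active = GFP response above 150% of the DMSO level; inconclusive = fewer than 70 events counted for a yeast strain; inactive = the rest.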
# Legend:
# [1] = hit retest on RPL19A-GFP reporter strain – cell-based, S. cerevisiae, flow cytometry, cherry picks, mother/daughter gates, confirmation (AID 2270;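 active = GFP response below 50% of the DMSO control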); conditions: 3 h, at 10 µM, stronger effect = lower value, 100 = same GFP as DMSO wells
# [2] = yeast TOR pathway reporter LAP4-GFP change – cell-based, cherry picks, flow cytometry, mother/daughter gates, confirmation (AID 2271;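 active = GFP response above 150% of the DMSO control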;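 also: ratio of sample to DMSO plate mean so 100% equals DMSO level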); conditions: S. cerevisiae LAP4-GFP strain, 3 h, at 10 µM, stronger effect = higher value, 100 means same as DMSO control
# Outline: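 material = Alexa 633-stained baker's yeast GFP-fusion strain | amount = 0.2 OD600 cells | schedule = 30 °C, 3 h compound incubation, rotating | signal = GFP by flow cytometry | measure = per-gate (all, mother, daughter) GFP response vs DMSO | controls = positive rapamycin (400 ng/mL), negative DMSO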
# [3] = TOR pathway reporter MEP2-GFP, retest of hits – S. cerevisiae, flow cytometry GFP, cherry picks, confirmation (AID 2272;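 active = GFP response above 150% of the DMSO control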;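 also: ratio of well signal to plate DMSO mean so 100% equals DMSO level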); conditions: S. cerevisiae MEP2-GFP strain, 3 h, at 10 µM, stronger effect = higher value
# [4] = yeast AGP1-GFP fluorescence change, single-dose – cell-based, flow cytometry, S. cerevisiae, cherry picks, confirmation (AID 2273);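 also: median GFP channel fluorescence over the whole cell population gate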; conditions: S. cerevisiae AGP1-GFP strain, 3 h, at 10 µM
# [5] = TOR pathway CIT2 reporter hit retest – S. cerevisiae, GFP fusion, cherry picks, mother/daughter gates, confirmation (AID 2274); conditions: S. cerevisiae CIT2-GFP strain, flow cytometry, 3 h, at 10 µM, stronger effect = higher value
# [6] = measured here: daughter cell gate
# [7] = measured here: mother cell gate
# [8] = measured here: daughter cell gate response
# [9] = measured here: mother cell gate response
Structure (SMILES),GFP response vs DMSO [1],"GFP response vs DMSO [1, 6]","GFP response vs DMSO [1, 7]",GFP response relative to DMSO [2],"GFP response relative to DMSO [2, 8]","GFP response relative to DMSO [2, 9]",GFP response vs DMSO [3],"GFP response, % of DMSO [4]","GFP response, % of DMSO [5]","GFP response, % of DMSO [5, 6]","GFP response, % of DMSO [5, 7]"
Cn1ncc(S(=O)(=O)Cc2ccccc2)c(Cl)c1=O,94.2% (inactive),90.6%,87.7%,316% (active),160%,319%,100% (inactive),79.1% (inactive),92.6% (inactive),101%,84.3%
CCc1nnc(NC(=O)c2ccc(S(=O)(=O)N(C)Cc3ccccc3)cc2)o1,99% (inactive),99.5%,98.5%,103% (inactive),106%,103%,104% (inactive),103% (inactive),103% (inactive),99.7%,105%
C/C(=N\NC(=O)COc1ccccc1-c1ccccc1)c1ccccn1,101% (inactive),99.1%,102%,145% (inactive),136%,162%,96.6% (inactive),94.5% (inactive),102% (inactive),106%,97.7%
O=C(O)c1ccccc1C(=O)Nc1ccccc1,101% (inactive),101%,99.5%,94.4% (inactive),92.6%,95.2%,96.8% (inactive),104% (inactive),102% (inactive),101%,101%
Cc1ccn2c(NC3CCCCC3)c(C(C)C)nc2c1,99.4% (inactive),99.4%,99.2%,101% (inactive),101%,100%,100% (inactive),100% (inactive),101% (inactive),103%,101%
CSc1ccc(/C=C/C(=O)c2ccc(NC(C)=O)cc2)cc1,111% (inactive),93.2%,94.5%,111% (inactive),104%,113%,101% (inactive),97.5% (inactive),91.5% (inactive),90.2%,82.1%
Cc1ccc(S(=O)(=O)N2CCCC2C(=O)Oc2ccccc2)cc1 (stereo not drawn),98.8% (inactive),99.1%,99.5%,99.2% (inactive),99.2%,99.3%,100% (inactive),95.6% (inactive),98.3% (inactive),97.2%,97.3%
CCC(=O)N/C(N)=N/c1nc2ccccc2o1,83.5% (inactive),85.1%,84.8%,110% (inactive),106%,112%,109% (inactive),96.2% (inactive),98.3% (inactive),97.2%,99.7%
Cc1ccccc1NC(=O)c1ccccc1,96.6% (inactive),98.1%,96.9%,95.4% (inactive),97.6%,94%,107% (inactive),96.4% (inactive),98.3% (inactive),99.1%,97.3%
Cc1cc(C)c(OCC(=O)Nc2nc(-c3ccccn3)cs2)c(C)c1,98.6% (inactive),98.3%,98.8%,121% (inactive),115%,126%,103% (inactive),95.8% (inactive),92.2% (inactive),95.2%,88.8%
Cc1cccc(N2C(=O)CC(Sc3nc(C)c4c(n3)CCCC4)C2=O)c1 (stereo not drawn),96.8% (inactive),95.4%,97.2%,94.1% (inactive),94.4%,95.1%,102% (inactive),95% (inactive),99.7% (inactive),99.1%,99.7%
COc1cc(OC)cc(C(=O)N2CCN(c3ccccc3F)CC2)c1,98.6% (inactive),97.3%,99.1%,97.4% (inactive),98.7%,98.3%,100% (inactive),98.3% (inactive),99.1% (inactive),99.7%,98.7%
COC(=O)C1CCN(C(=O)COC(=O)CCc2nc3ccccc3c(=O)[nH]2)CC1,98.8% (inactive),99.6%,99.8%,97.7% (inactive),97.9%,96.5%,99.5% (inactive),98% (inactive),99.3% (inactive),102%,95.6%
CCNC(=O)/C(C#N)=C/c1c(N2CC(C)OC(C)C2)nc2ccccn2c1=O (stereo not drawn),97.8% (inactive),99.3%,98.1%,99.5% (inactive),102%,99.4%,99% (inactive),106% (inactive),103% (inactive),103%,104%
COc1ccc(C(=O)/C=C2/C(=O)Nc3ccccc32)c(OC)c1,99.5% (inactive),96.7%,95.2%,136% (inactive),123%,139%,97.8% (inactive),99.2% (inactive),82.2% (inactive),83.4%,77.3%
Cc1ccc(-c2nc(NC(=O)c3nn(C)cc3[N+](=O)[O-])sc2C)cc1,100% (inactive),97.3%,101%,98.7% (inactive),97.2%,101%,102% (inactive),101% (inactive),96.5% (inactive),91.5%,97.7%
Cc1ccn2c(NC3CCCCC3)c(C)nc2c1,99.4% (inactive),100%,99.6%,95.7% (inactive),95.9%,96.2%,99% (inactive),99% (inactive),98.8% (inactive),101%,96.8%

Structure (SMILES),GFP response vs DMSO [1],"GFP response vs DMSO [1, 6]","GFP response vs DMSO [1, 7]",GFP response relative to DMSO [2],"GFP response relative to DMSO [2, 8]","GFP response relative to DMSO [2, 9]",GFP response vs DMSO [3],"GFP response, % of DMSO [4]","GFP response, % of DMSO [5]","GFP response, % of DMSO [5, 6]","GFP response, % of DMSO [5, 7]"
C=CCn1c(=O)c(C(=O)Nc2ccccc2C(=O)OCC)c(O)c2ccccc21,100% (inactive),101%,101%,87.2% (inactive),86.4%,89.7%,99.5% (inactive),101% (inactive),96.4% (inactive),96.4%,95.6%
Cc1cccc(NC(=S)NCC23C=CC(O2)C2C(=O)N(c4ccc(Cl)cc4)C(=O)C23)c1 (stereo not drawn),100% (inactive),103%,99.8%,103% (inactive),102%,104%,102% (inactive),100% (inactive),104% (inactive),104%,103%
COc1ccc(OC)c(S(=O)(=O)ON2C(=O)c3ccccc3C2=O)c1,105% (inactive),98.3%,93.8%,156% (active),157%,158%,114% (inactive),96.9% (inactive),102% (inactive),119%,87.5%
O=C(NCC(=O)N1CCCC1)c1cccs1,99.8% (inactive),99.6%,100%,99.2% (inactive),97.6%,98.3%,100% (inactive),97.2% (inactive),104% (inactive),105%,104%
CCOC(=O)CS(=O)(=O)c1nc(-c2ccccc2)cc(C(F)(F)F)n1,101% (inactive),105%,96.2%,204% (active),192%,206%,130% (inactive),110% (inactive),110% (inactive),110%,101%
COc1ccc(-c2noc(CCCC(=O)NCCc3ccccc3)n2)cc1OC,99.3% (inactive),97.3%,97.3%,100% (inactive),101%,101%,103% (inactive),100% (inactive),101% (inactive),101%,100%
Cc1n[nH]c(C)c1N1C(=O)c2cccc3c(Br)ccc(c23)C1=O,101% (inactive),100%,101%,98.8% (inactive),99.3%,98.5%,104% (inactive),92.5% (inactive),96.4% (inactive),96.4%,94.5%
CCn1c(=O)c(C(=O)NCCCO)c(O)c2ccccc21,102% (inactive),101%,102%,111% (inactive),111%,112%,114% (inactive),99.1% (inactive),106% (inactive),105%,107%
CN1C(=O)/C(=N\OC(=O)c2cccc3ccccc23)c2ccccc21,102% (inactive),99.8%,93.4%,163% (active),140%,154%,110% (inactive),88.4% (inactive),99.3% (inactive),102%,80.5%
COc1cccc(/C=N\NC(=O)c2cc(OCC(F)(F)F)ccc2OCC(F)(F)F)c1,98.6% (inactive),99.1%,97.9%,94.1% (inactive),92.8%,92.9%,100% (inactive),96% (inactive),99.7% (inactive),101%,98.5%
COc1ccc(-c2nn(-c3ccccc3)cc2C(=O)NC(=S)NNC(=O)c2ccncc2)cc1,100% (inactive),101%,98.3%,105% (inactive),108%,105%,101% (inactive),101% (inactive),107% (inactive),108%,104%
CCOc1cc(/C=C2\N=C(C)OC2=O)cc(Cl)c1OCC(=O)OC,105% (inactive),106%,101%,122% (inactive),120%,125%,101% (inactive),92.4% (inactive),93% (inactive),95.6%,90.7%
O=C(Oc1oc(-c2ccco2)nc1C=Nc1ccc(Cl)cc1)c1ccco1,104% (inactive),104%,103%,176% (active),154%,188%,112% (inactive),99.8% (inactive),89.7% (inactive),95.2%,83.8%
CCCc1[nH]nc2c1C(c1ccc(OC)c(Cn3nc(C)c(Br)c3C)c1)C(C#N)=C(N)O2 (stereo not drawn),95% (inactive),94.2%,96.2%,97.7% (inactive),97.9%,98.5%,99.5% (inactive),99.3% (inactive),97.8% (inactive),98.3%,95.6%
O=C(N/N=C/c1ccc(F)cc1)c1ccc(Br)cc1,99.6% (inactive),98.6%,98%,111% (inactive),109%,109%,96.8% (inactive),99.6% (inactive),102% (inactive),101%,87%
CCOC(=O)c1c(C)oc2c1c(C(c1ccncc1)N1CCOCC1)c(O)c1ccccc12 (stereo not drawn),102% (inactive),109%,89.6%,186% (active),167%,180%,131% (inactive),101% (inactive),103% (inactive),114%,94.4%
